30 molecules from ChEMBL document CHEMBL1287677, “Antimalarial histone deacetylase inhibitors containing cinnamate or NSAID components” (Bioorg Med Chem Lett, 2010) can be followed below.

Activity calls are given as the source filed them. The rule behind the calls is not given here. Some results are limits rather than exact numbers.

For one data set, the system named is Plasmodium falciparum. Put plainly: Antimalarial activity against drug-sensitive ring-stage Plasmodium falciparum 3D7 infected in human O+ erythrocytes assessed as inhibition of parasite growth by [3H]hypoxanthine incorporation assay. Type of data set: functional, organism-based.
In data set [1] the target is T1, Histone deacetylase (Plasmodium falciparum 3D7) (UniProt Q7K6A1).
T1 sequence (whole entry): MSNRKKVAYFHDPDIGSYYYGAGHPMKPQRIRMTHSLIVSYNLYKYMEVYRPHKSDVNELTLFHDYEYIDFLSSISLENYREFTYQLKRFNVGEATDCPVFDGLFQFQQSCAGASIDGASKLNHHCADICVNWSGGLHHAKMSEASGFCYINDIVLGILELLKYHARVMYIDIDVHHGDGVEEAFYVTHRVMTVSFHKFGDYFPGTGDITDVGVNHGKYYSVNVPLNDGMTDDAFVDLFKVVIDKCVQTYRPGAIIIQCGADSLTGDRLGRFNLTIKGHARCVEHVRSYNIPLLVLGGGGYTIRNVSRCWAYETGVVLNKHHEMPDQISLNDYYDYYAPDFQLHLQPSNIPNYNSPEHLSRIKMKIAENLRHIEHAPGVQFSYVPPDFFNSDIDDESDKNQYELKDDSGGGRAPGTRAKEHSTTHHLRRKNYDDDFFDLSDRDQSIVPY
Put plainly: Inhibition of trophozoite stage of Plasmodium falciparum 3D7 HDAC1 in infected-human erythrocytes assessed as histone H4 hyperacetylation at 20 to 100 nM after 3.5 hrs by Western blot analysis. It is filed as cell-based. The method in brief: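 P. falciparum 3D7-infected erythrocytes exposed to 20 and 100 nM compound for 3.5 h. Vehicle controls (0.1% DMSO) sampled at start and at 3.5 h. Total protein extracted and run on 15% SDS–PAGE. Histone H4 hyperacetylation read by Western blot with polyclonal anti-tetra-acetyl histone H4 antiserum. Loading checked by Coomassie staining of a matched gel.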
A general note: Immunoblotting shows a protein as a band on a membrane.

Data set [2] deals with T1, Histone deacetylase (Plasmodium falciparum 3D7). Put plainly: (§1) Inhibition of Plasmodium falciparum 3D7 HDAC1 in infected-human erythrocytes assessed as histone H4 hyperacetylation after 1.5 hrs by SDS-PAGE analysis. It is filed as cell-based.
The next data set addresses T2, Histone deacetylase (Plasmodium falciparum 3D7, UniProt Q7K6A1).
T2 sequence (Q7K6A1 whole entry): T1 sequence (whole entry)
Described as §1. It is filed as cell-based.

The subject of a further data set is NFF. In words: Cytotoxicity against human NFF after 96 hrs by sulforhodamine B assay. It is filed as cell-based.
Data set [3] is described as follows: Selectivity index, ratio of IC50 for human NFF to IC50 for drug-sensitive ring-stage Plasmodium falciparum 3D7. The method in brief: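 Ratio computed as NFF IC50 divided by 3D7 IC50. Each IC50 is the mean of three experiments.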
A short description of data set [4]: Selectivity index, ratio of IC50 for human HeLa cells to IC50 for drug-sensitive ring-stage Plasmodium falciparum 3D7. Type of data set: toxicity, cell-based. The conditions noted are these: read-out: Selectivity Index.

Regarding `O=C(/C=C/c1ccc(Oc2ccccc2)cc1)N[C@@H](CCCCCC(=O)NO)C(=O)Nc1cccc2cccnc12`, in the data set on Plasmodium falciparum, the IC50 stood at 156 nM.
As to `CC1=C(CC(=O)N[C@@H](CCCCCC(=O)NO)C(=O)Nc2cccc3cccnc23)c2cc(F)ccc2C1=Cc1ccc(S(C)=O)cc1` (stereo partly specified), in the data set on Plasmodium falciparum, the IC50 turned out to be 35 nM and the IC90 came to 35 nM.
As for `CN(C)c1ccc(C(=O)N[C@@H](CCCCCC(=O)NO)C(=O)Nc2ccccc2Cc2ccccc2)cc1`, the IC50 in the data set on Plasmodium falciparum came out at 5 nM. In data set [1], the inhibition entry is “Active”.
With `COc1cc(/C=C/C(=O)N[C@@H](CCCCCC(=O)NO)C(=O)Nc2cccc3cccnc23)cc(OC)c1O`, in the data set on Plasmodium falciparum, the IC50 amounted to 14 nM and the IC90 amounted to 26 nM.
With `CCCCOc1ccc(/C=C/C(=O)N[C@@H](CCCCCC(=O)NO)C(=O)Nc2cccc3cccnc23)cc1`, in the data set on Plasmodium falciparum, the 50% inhibitory concentration (IC50) came out at 184 nM and the IC90 amounted to 373 nM.
Turning to `COc1ccc(CCNC(=O)[C@H](CCCCCC(=O)NO)NC(=O)c2ccc(N(C)C)cc2)cc1OC`, in the data set with Plasmodium falciparum, the IC50 worked out at 101 nM.
For `Cc1ccc(COc2ccc(/C=C/C(=O)N[C@@H](CCCCCC(=O)NO)C(=O)Nc3cccc4cccnc34)cc2)cc1`, in the data set on Plasmodium falciparum, the half-maximal inhibitory concentration (IC50) turned out to be 153 nM and the IC90 was 375 nM.
Regarding `O=C(CCCCC[C@H](NC(=O)c1cc2ccccc2[nH]1)C(=O)Nc1cccc2cccnc12)NO`, the inhibition result in data set [2] is “Dose-dependent effect”. At Histone deacetylase, the IC50 came out at 78 nM.
In the case of `O=C(CCCCC[C@H](NC(=O)Cc1ccccc1Nc1c(Cl)cccc1Cl)C(=O)Nc1cccc2cccnc12)NO`, in the data set on Plasmodium falciparum, the IC50 came to 65 nM and the concentration for an effect of 90% (IC90) was 119 nM.
On to `CC(C)c1ccc(NC(=O)[C@H](CCCCCC(=O)NO)NC(=O)c2ccc(N(C)C)cc2)cc1`, for which the concentration for half-maximal inhibition (IC50) in the data set with Plasmodium falciparum stood at 22 nM.
With `C[C@@H]1CC[C@H]2[C@@H](C)C(=O)O[C@@H]3O[C@@]4(C)CC[C@@H]1[C@]32OO4`, the inhibition entry in data set [1] was “inactive”.
Turning to `O=C(/C=C/c1cccc(OC/C=C/c2ccccc2)c1)N[C@@H](CCCCCC(=O)NO)C(=O)Nc1cccc2cccnc12`, in the data set with Plasmodium falciparum, the IC50 is 400 nM and the concentration for an effect of 90% (IC90) turned out to be 805 nM.
For the molecule `COc1ccc2cc([C@H](C)C(=O)N[C@@H](CCCCCC(=O)NO)C(=O)Nc3cccc4cccnc34)ccc2c1`, in the data set with Plasmodium falciparum, the IC50 was 14 nM and the IC90 is 24 nM. Further, half-maximal inhibition in the data set on NFF (IC50) required 169 nM. Also, the “Selectivity Index” value in data set [3] is on record as 12. Further, the selectivity ratio in data set [4] turned out to be 17. Besides, in data set [1], the inhibition entry is “Active”.
Take `O=C(/C=C/c1ccccc1)N[C@@H](CCCCCC(=O)NO)C(=O)Nc1cccc2cccnc12`: the inhibition result in data set [2] was “Dose-dependent effect”. In addition, the IC50 at Histone deacetylase turned out to be 87 nM.
As for `CC(C)CCOc1ccc(/C=C/C(=O)N[C@@H](CCCCCC(=O)NO)C(=O)Nc2cccc3cccnc23)cc1`, in the data set on Plasmodium falciparum, the IC50 turned out to be 217 nM and the IC90 was found to be 536 nM.
The matching figures for `O=C(/C=C/c1ccc(OC/C=C/c2ccccc2)cc1)N[C@@H](CCCCCC(=O)NO)C(=O)Nc1cccc2cccnc12`: 453 nM and 827 nM.
The matching figures for `O=C(/C=C/c1ccc(OCc2ccc(Br)cc2)cc1)N[C@@H](CCCCCC(=O)NO)C(=O)Nc1cccc2cccnc12`: 357 nM and 687 nM.
As to `COc1ccc2[nH]c(C)c(CC(=O)N[C@@H](CCCCCC(=O)NO)C(=O)Nc3cccc4cccnc34)c2c1`, the IC50 in the data set on Plasmodium falciparum was 13 nM; with NFF, 260 nM. The concentration for an effect of 90% (IC90) in the data set on Plasmodium falciparum worked out at 22 nM. The “Selectivity Index” value in data set [3] is listed as 20. The selectivity ratio in data set [4] came out at 17. Moreover, in data set [1], the inhibition result is “Active”.
Take `O=C(/C=C/c1cccc(Br)c1)N[C@@H](CCCCCC(=O)NO)C(=O)Nc1cccc2cccnc12`: the IC50 with Plasmodium falciparum stood at 50 nM.
Consider `CN(C)c1ccc(C(=O)N[C@@H](CCCCCC(=O)NO)C(=O)Nc2cccc3cccnc23)cc1`, for which, in data set [3], the “Selectivity Index” value is 30. In addition, the selectivity ratio in data set [4] amounted to 17.
`COc1ccc(/C=C/C(=O)N[C@@H](CCCCCC(=O)NO)C(=O)Nc2cccc3cccnc23)cc1OC`: in the data set with Plasmodium falciparum, the IC50 turned out to be 34 nM and the IC90 came to 61 nM.
Take `COc1cc(/C=C/C(=O)N[C@@H](CCCCCC(=O)NO)C(=O)Nc2cccc3cccnc23)cc(OC)c1OC`: the IC50 with Plasmodium falciparum worked out at 52 nM.
Turning to `Cc1cccc(Nc2ccccc2C(=O)N[C@@H](CCCCCC(=O)NO)C(=O)Nc2cccc3cccnc23)c1C`, in the data set with Plasmodium falciparum, the IC50 came to 51 nM and the IC90 is 89 nM.
The like results for `O=C(CCCCC[C@H](NC(=O)c1ccccc1O)C(=O)Nc1cccc2cccnc12)NO` were, in that order, 115 nM and 214 nM.
The like results for `CC(C(=O)N[C@@H](CCCCCC(=O)NO)C(=O)Nc1cccc2cccnc12)c1ccc(N2Cc3ccccc3C2=O)cc1` (stereo partly specified) were, in that order, 32 nM and 65 nM.
Regarding `CN(C)c1ccc(C(=O)N[C@@H](CCCCCC(=O)NO)C(=O)Nc2cccc3ccccc23)cc1`, in the data set on Plasmodium falciparum, the IC50 is 21 nM.
On to `O=C(/C=C/c1ccco1)N[C@@H](CCCCCC(=O)NO)C(=O)Nc1cccc2cccnc12`, for which, in the data set with Plasmodium falciparum, the IC50 was found to be 15 nM and the IC90 is 27 nM.
In the case of `CC(C)CCOc1cccc(/C=C/C(=O)N[C@@H](CCCCCC(=O)NO)C(=O)Nc2cccc3cccnc23)c1`, in the data set with Plasmodium falciparum, the IC50 was greater than 1000 nM and the IC90 is greater than 1000 nM.
For `Cc1ccc(C(=O)c2ccc(CC(=O)N[C@@H](CCCCCC(=O)NO)C(=O)Nc3cccc4cccnc34)n2C)cc1`, in the data set on Plasmodium falciparum, the IC50 is 47 nM and the IC90 came out at 102 nM.
The matching figures for `CC(C(=O)N[C@@H](CCCCCC(=O)NO)C(=O)Nc1cccc2cccnc12)c1ccc(-c2ccccc2)c(F)c1` (stereo partly specified): 42 nM and 76 nM.

By IC50 is commonly meant the concentration that gives 50% inhibition. Usually IC90 stands for the point of the concentration-response curve where the effect stands at 90%.
